Laboratory results taken from PubChem BioAssay AID2770 (The Scripps Research Institute Molecular Screening Center, 2010).
Calls of active or inactive are those of the source. The rule behind the calls is not given here.

Legend:
Test in all cases: calcium influx via other TRP channels, profiling panel, selectivity assay for TRPML3 agonist project, cell-based, Fura-2 calcium ratio, transfected HEK293, SAR round 1 (AID 2770)
HEK cells = conditions: at 10 µM, hits give high values
Procedure, shortened: (§1)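 Test system: transfected or mock-transfected HEK293 cells carrying assorted TRP channels; input: 20-30 cells imaged per experiment; compound dosing: single 10 µM test compound dose applied by perfusion; schedule: compound at 20-25 h expression, 2 min recording; technique: ratiometric fluorescence imaging with 4 µM fura-2-AM calcium dye; read-out basis: Fura-2 ratio change in intracellular calcium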

[1] = biological target: Ion channel NompC (Danio rerio) (UniProt Q7T1G6); conditions: drTRPN1
Procedure, shortened: as §1

[2] = biological target: Mucolipin-1 (Homo sapiens) (UniProt Q9GZU1)
Mucolipin-1 (Homo sapiens), sequence (Q9GZU1 whole entry, looked up): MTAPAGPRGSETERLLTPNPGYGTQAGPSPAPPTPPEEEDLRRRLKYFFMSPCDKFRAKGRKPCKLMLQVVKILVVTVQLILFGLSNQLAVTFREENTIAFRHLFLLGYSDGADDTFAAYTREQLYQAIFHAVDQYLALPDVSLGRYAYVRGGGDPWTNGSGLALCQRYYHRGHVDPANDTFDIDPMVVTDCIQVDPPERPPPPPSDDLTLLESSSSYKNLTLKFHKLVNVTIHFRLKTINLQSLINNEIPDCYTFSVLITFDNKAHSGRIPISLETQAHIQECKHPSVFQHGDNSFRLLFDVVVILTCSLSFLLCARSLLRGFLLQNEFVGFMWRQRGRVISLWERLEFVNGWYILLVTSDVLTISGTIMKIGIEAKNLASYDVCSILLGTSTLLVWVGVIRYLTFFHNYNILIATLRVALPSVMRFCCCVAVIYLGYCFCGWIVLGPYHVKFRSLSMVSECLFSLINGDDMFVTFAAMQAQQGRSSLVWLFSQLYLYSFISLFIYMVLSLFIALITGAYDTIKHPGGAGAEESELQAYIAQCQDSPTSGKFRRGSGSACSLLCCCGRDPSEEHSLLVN
Procedure, shortened: as §1

hTRPA1 = tested on: hTRPA1
Procedure, shortened: as §1

hTRPC3 = tested on: hTRPC3
Procedure, shortened: as §1

hTRPM2 = tested on: hTRPM2
Procedure, shortened: as §1

mTRPML2 (mucolipin 2) = tested on: mTRPML2 (mucolipin 2)
Procedure, shortened: as §1

mTRPV2 = tested on: mTRPV2
Procedure, shortened: as §1

[3] = hTRPML1 (NC) plasma membrane variant

Measured: Fura-2 340/380 ratio change

CC1CCN(S(=O)(=O)c2ccc(C(C)C)cc2)CC1
inactive: HEK cells -0.008 | [1] inactive; selective for TRPML3 | [2]; hTRPML1 inactive; selective for TRPML3 | [2]; [3] inactive; selective for TRPML3 | hTRPA1 inactive; selective for TRPML3 | hTRPC3 inactive; selective for TRPML3 | hTRPM2 inactive; selective for TRPML3 | mTRPML2 (mucolipin 2) inactive; selective for TRPML3 | mTRPV2 inactive; selective for TRPML3

CCOc1ccc(S(=O)(=O)N2CCCCCC2)c2ccccc12
inactive: HEK cells -0.011 | [1] inactive; selective for TRPML3 | [2]; hTRPML1 inactive; selective for TRPML3 | [2]; [3] inactive; selective for TRPML3 | hTRPA1 inactive; selective for TRPML3 | hTRPC3 inactive; selective for TRPML3 | hTRPM2 inactive; selective for TRPML3 | mTRPML2 (mucolipin 2) inactive; selective for TRPML3 | mTRPV2 inactive; selective for TRPML3

Cc1ccc(S(=O)(=O)n2nccc2-c2c(-c3ccc(Cl)cc3)noc2C)cc1
inactive: HEK cells -0.005 | [1] inactive; selective for TRPML3 | [2]; hTRPML1 inactive; selective for TRPML3 | [2]; [3] inactive; selective for TRPML3 | hTRPA1 inactive; selective for TRPML3 | hTRPC3 inactive; selective for TRPML3 | hTRPM2 inactive; selective for TRPML3 | mTRPML2 (mucolipin 2) inactive; selective for TRPML3 | mTRPV2 inactive; selective for TRPML3
